From ChEMBL document CHEMBL1143425, “Paradoxical growth effect of caspofungin observed on biofilms and planktonic cells of five different Candida species” (2007)
Converted amounts (≈) assume the structure as drawn. The source made the active and inactive calls.

What was measured:
[1] = tested on: Candida orthopsilosis; test: Antimicrobial activity against Candida orthopsilosis BR-A34 grown as planktonic cell assessed as concentration producing paradoxical growth after 48 hrs by XTT reduction assay; format: functional
Method in brief: (§1)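 Planktonic cells were tested by CLSI M27-A2 broth microdilution with caspofungin in water, incubated 48 h. XTT-menadione was added to each well, plates were held 1 h at 35°C in the dark and centrifuged, and supernatant absorbance was read at 490 nm. MIC was defined as 50% decrease in metabolic activity versus drug-free control. PG was defined as ≥20% of control activity at concentrations above MIC.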

[2] = tested on: Candida tropicalis; test: Antimicrobial activity against Candida tropicalis BR-A14 grown as planktonic cell assessed as concentration producing paradoxical growth after 48 hrs by XTT reduction assay; format: functional
Method in brief: (§2)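 Planktonic broth microdilution followed CLSI M27-A2, with caspofungin dissolved in water. After 48 h, XTT-menadione was added to each well and plates were incubated 1 h at 35°C in the dark. Cells were pelleted by centrifugation and the supernatant was read at 490 nm. MIC was the lowest concentration giving a 50% drop in metabolic activity versus the drug-free control. PG was ≥20% of drug-free activity above the MIC.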

[3] = tested on: Candida parapsilosis; test: Antimicrobial activity against Candida parapsilosis 22019 grown as biofilm assessed as concentration producing paradoxical growth after 48 hrs by XTT reduction assay; format: functional
Method in brief: (§3)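 Sabouraud-grown cells were shaken overnight (18 h, 120 rpm, 35°C) in RPMI 1640 with MOPS at pH 7.0, then washed and set at ~1 × 10^7 cells/ml. Attachment lasted 1.5 h at 37°C, and growth ran 24 h before challenge. Caspofungin was added in RPMI at 2–1,024 μg/ml (10 doublings) for 48 h at 35°C with shaking. XTT-menadione was read at 490 nm after 1 h at 35°C in the dark, with blank wells subtracted. MIC was taken as 50% reduction versus drug-free wells, and PG as >50% of control above MIC. Assays were run in duplicate.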

[4] = tested on: Candida parapsilosis; test: Antimicrobial activity against Candida parapsilosis BR-A25 grown as biofilm assessed as concentration producing paradoxical growth after 48 hrs by XTT reduction assay; format: functional
Method in brief: (§4)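 Clinical isolates were grown overnight (18 h, 35°C, 120 rpm) in RPMI 1640 with MOPS, pH 7.0, then washed and set to ~1 × 10^7 cells/ml. Cells attached for 1.5 h at 37°C, 75 rpm, then biofilms grew 24 h. Caspofungin was given as doubling dilutions of 2–1,024 μg/ml for 48 h at 35°C, 75 rpm. Read-out was XTT-menadione in PBS, 1 h at 35°C in the dark, A490, cell-free blank subtracted. MIC was a 50% drop in activity versus drug-free; PG was >50% of control above MIC. Run in duplicate.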

[5] = tested on: Candida parapsilosis; test: Antimicrobial activity against Candida parapsilosis BR-A31 grown as biofilm assessed as concentration producing paradoxical growth after 48 hrs by XTT reduction assay; format: functional; method in brief: as §4
[6] = tested on: Candida metapsilosis; test: Antimicrobial activity against Candida metapsilosis BR-A41 grown as biofilm assessed as concentration producing paradoxical growth after 48 hrs by XTT reduction assay; format: functional; method in brief: as §3
[7] = tested on: Candida metapsilosis; test: Antimicrobial activity against Candida metapsilosis BR-A40 grown as biofilm assessed as concentration producing paradoxical growth after 48 hrs by XTT reduction assay; format: functional; method in brief: as §3
[8] = tested on: Candida parapsilosis; test: Effect on morphology in Candida parapsilosis grown as biofilm assessed as rounding and clumping at 128 ug/ml after 48 hrs; format: functional, organism-based
Method in brief: (§5)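 Biofilms formed in RPMI 1640 wells were exposed to caspofungin for 48 h and compared with drug-free control wells. Wells were examined in the plate under an inverted light microscope at ×200 and photographed.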

[9] = tested on: Candida tropicalis; test: Antimicrobial activity against Candida tropicalis BR-A9 grown as planktonic cell assessed as concentration producing paradoxical growth after 48 hrs by XTT reduction assay; format: functional; method in brief: as §2
[10] = tested on: Candida orthopsilosis; test: Effect on morphology in Candida orthopsilosis grown as biofilm assessed as rounding and clumping at 32 ug/ml after 48 hrs; format: functional, organism-based; method in brief: as §5
[11] = tested on: Candida tropicalis; test: Antimicrobial activity against Candida tropicalis BR-A20 grown as biofilm assessed as concentration producing paradoxical growth after 48 hrs by XTT reduction assay; format: functional; method in brief: as §4
[12] = tested on: Candida parapsilosis; test: Effect on morphology in Candida parapsilosis grown as planktonic cells assessed as rounding and clumping at 16 ug/ml after 48 hrs; format: functional, organism-based
Method in brief: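 Clinical isolates were tested by CLSI M27-A2 broth microdilution with caspofungin dissolved in sterile water. After 48 h incubation, cells were taken from drug-containing and drug-free control wells. They were examined by light microscopy at ×400 for hyphae or pseudohyphae, rounding or clumping, and enlarged globose cells.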

[13] = tested on: Candida tropicalis; test: Antimicrobial activity against Candida tropicalis BR-A18 grown as biofilm after 48 hrs by XTT reduction assay; format: functional; method in brief: as §4
[14] = tested on: Candida albicans; test: Effect on morphology in Candida albicans grown as planktonic cells assessed as inhibition of hyphae and pseudohyphae at 16 ug/ml after 48 hrs; format: functional, organism-based
Method in brief: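 Cells were taken from caspofungin-containing and drug-free wells of the planktonic broth microdilution test after 48 h. They were examined by light microscopy at ×400.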

[15] = tested on: Candida parapsilosis; test: Antimicrobial activity against Candida parapsilosis BR-A27 grown as planktonic cell after 48 hrs by XTT reduction assay; format: functional; conditions: Lodderomyces parapsilosis
Method in brief: (§6)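 Planktonic broth microdilution followed CLSI M27-A2, with caspofungin dissolved in water. After 48 h, XTT-menadione was added to the wells and plates were kept 1 h at 35°C in the dark. Plates were then centrifuged and supernatant A490 was read. MIC was the lowest concentration giving a 50% decrease in metabolic activity versus drug-free control. Paradoxical growth was defined as ≥20% of control activity above the MIC.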

[16] = tested on: Candida parapsilosis; test: Antimicrobial activity against Candida parapsilosis BR-A26 grown as biofilm assessed as paradoxical growth after 48 hrs by XTT reduction assay; format: functional, organism-based; method in brief: as §4
[17] = tested on: Candida albicans; test: Antimicrobial activity against Candida albicans BR-A2 grown as planktonic cell after 48 hrs by XTT reduction assay; format: functional; method in brief: as §6
[18] = tested on: Candida tropicalis; test: Antimicrobial activity against Candida tropicalis BR-A8 grown as planktonic cell after 48 hrs by XTT reduction assay; format: functional; method in brief: as §6
[19] = tested on: Candida parapsilosis; test: Effect on morphology in Candida parapsilosis grown as biofilm assessed as inhibition of hyphae and pseudohyphae at 128 ug/ml after 48 hrs; format: functional, organism-based; method in brief: as §5
[20] = tested on: Candida albicans; test: Antimicrobial activity against Candida albicans BR-A7 grown as planktonic cell after 48 hrs by XTT reduction assay; format: functional; method in brief: as §6
[21] = tested on: Candida metapsilosis; test: Antimicrobial activity against Candida metapsilosis BR-A44 grown as biofilm assessed as concentration producing paradoxical growth after 48 hrs by XTT reduction assay; format: functional; method in brief: as §3
[22] = tested on: Candida tropicalis; test: Antimicrobial activity against Candida tropicalis BR-A24 grown as planktonic cell after 48 hrs by XTT reduction assay; format: functional; method in brief: as §6
[23] = tested on: Candida orthopsilosis; test: Antimicrobial activity against Candida orthopsilosis BR-A38 grown as biofilm after 48 hrs by XTT reduction assay; format: functional; conditions: Lodderomyces orthopsilosis; method in brief: as §3
[24] = tested on: Candida metapsilosis; test: Antimicrobial activity against Candida metapsilosis BR-A40 grown as planktonic cell after 48 hrs by XTT reduction assay; format: functional; conditions: Lodderomyces metapsilosis; method in brief: as §1
[25] = tested on: Candida parapsilosis; test: Antimicrobial activity against Candida parapsilosis BR-A27 grown as biofilm assessed as paradoxical growth after 48 hrs by XTT reduction assay; format: functional, organism-based; method in brief: as §4
[26] = tested on: Candida orthopsilosis; test: Antimicrobial activity against Candida orthopsilosis BR-A35 grown as planktonic cell assessed as paradoxical growth after 48 hrs by XTT reduction assay; format: functional, organism-based; method in brief: as §1
[27] = tested on: Candida metapsilosis; test: Antimicrobial activity against Candida metapsilosis BR-A43 grown as planktonic cell assessed as paradoxical growth after 48 hrs by XTT reduction assay; format: functional, organism-based; method in brief: as §1
[28] = tested on: Candida metapsilosis; test: Effect on morphology in Candida metapsilosis grown as biofilm assessed as inhibition of hyphae and pseudohyphae at 16 ug/ml after 48 hrs; format: functional, organism-based; method in brief: as §5

CC[C@H](C)C[C@H](C)CCCCCCCCC(=O)N[C@H]1C[C@@H](O)[C@@H](NCCN)NC(=O)[C@@H]2[C@@H](O)CCN2C(=O)[C@H]([C@H](O)CCN)NC(=O)[C@H]([C@H](O)[C@@H](O)c2ccc(O)cc2)NC(=O)[C@@H]2C[C@@H](O)CN2C(=O)[C@H]([C@@H](C)O)NC1=O [CASPOFUNGIN]
Activity [1]: 4 µg/mL | Activity [2]: 8 µg/mL | Activity [3]: 16 µg/mL | Activity [4]: 16 µg/mL | Activity [5]: 32 µg/mL | Activity [6]: 16 µg/mL | Activity [7]: 16 µg/mL | Activity [8]: Active | Activity [9]: 8 µg/mL | Activity [10]: Active | Activity [11]: 8 µg/mL | Activity [12]: Active | MIC [13]: 128 µg/mL (≈ 117 µM) | Activity [14]: Active | MIC [15]: 2 µg/mL (≈ 1.83 µM) | Activity [16]: Active | MIC [17]: 0.5 µg/mL (≈ 0.457 µM) | MIC [18]: 1 µg/mL (≈ 0.915 µM) | Activity [19]: Active | MIC [20]: 0.5 µg/mL (≈ 0.457 µM) | Activity [21]: 16 µg/mL | MIC [22]: 1 µg/mL (≈ 0.915 µM) | MIC [23]: 512 µg/mL (≈ 468 µM) | MIC [24]: 1 µg/mL (≈ 0.915 µM) | Activity [25]: Active | Activity [26]: inactive | Activity [27]: inactive | Activity [28]: Active
